Reference: ChEMBL document CHEMBL4041530, “Development of spiroguanidine-derived α7 neuronal nicotinic receptor partial agonists” (Bioorg Med Chem Lett, 2017)

Tested on: Rattus norvegicus
Test: In vivo agonist activity at alpha7 nAChR in Wistar rat assessed as induction of c-fos gene expression in medial prefrontal cortex at 10 mg/kg, sc after 2 hrs by qPCR method relative to control
Assay type: functional
Details: not given
Method in brief: (§1)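 Rats dosed sc at 0.3–10 mg/kg, or with vehicle at 2 mL/kg sc. Medial prefrontal cortex was assayed for c-fos and Arc expression, normalized to vehicle, with β2-microglobulin as the endogenous control. Data are mean ± SEM, N = 8. Dunnett's multiple comparison test against vehicle gave adjusted p values.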

SMILES	fold change (FC)
c1ccc2sc(NC3=NCC4(CN5CCC4CC5)N3)nc2c1 (stereo unspecified)	1.9
O=C(Oc1ccc(Br)cc1)N1CCN2CCC1CC2 [SSR180711]	2.4

Tested on: not listed separately
Test: Drug uptake in Wistar rat brain at 10 mg/kg, sc after 2 hrs
Assay type: ADME, organism-based
Details: read-out: Drug uptake

SMILES	concentration at 2 h [nM]
c1ccc2sc(NC3=NCC4(CN5CCC4CC5)N3)nc2c1 (stereo unspecified)	1920

Tested on: Rattus norvegicus
Test: In vivo agonist activity at alpha7 nAChR in Wistar rat assessed as induction of Arc gene expression in medial prefrontal cortex at 3 mg/kg, sc after 2 hrs by qPCR method relative to control
Assay type: functional
Details: not given
Method in brief: (§2)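 Rats dosed sc (0.3–10 mg/kg; vehicle 2 mL/kg sc) and c-fos and Arc expression measured in medial prefrontal cortex. Values are normalized to vehicle, mean ± SEM, N = 8. Comparison with vehicle by Dunnett's multiple comparison test (adjusted p). β2-microglobulin served as endogenous control. Plasma and brain/plasma levels were sampled at 3 and 10 mg/kg.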

SMILES	fold change (FC)
c1ccc2sc(NC3=NCC4(CN5CCC4CC5)N3)nc2c1 (stereo unspecified)	1.5

Tested on: not listed separately
Test: Ratio of drug uptake in Wistar rat brain to plasma at 1 mg/kg, sc after 2 hrs
Assay type: ADME, organism-based
Details: read-out: BPR

SMILES	Kp at 2 h
c1ccc2sc(NC3=NCC4(CN5CCC4CC5)N3)nc2c1 (stereo unspecified)	4.3

Tested on: not listed separately
Test: Ratio of drug uptake in Wistar rat brain to plasma at 3 mg/kg, sc after 2 hrs
Assay type: ADME, organism-based
Details: read-out: BPR
Method in brief: (§3)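 Plasma concentration and brain/plasma ratio measured at 3 and 10 mg/kg sc, in the same rats used for the prefrontal c-fos/Arc expression study.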

SMILES	Kp at 2 h
c1ccc2sc(NC3=NCC4(CN5CCC4CC5)N3)nc2c1 (stereo unspecified)	4

Tested on: not listed separately
Test: Drug uptake in Wistar rat brain at 0.3 mg/kg, sc after 2 hrs
Assay type: ADME, organism-based
Details: read-out: Drug uptake

SMILES	concentration at 2 h [nM]
c1ccc2sc(NC3=NCC4(CN5CCC4CC5)N3)nc2c1 (stereo unspecified)	58

Tested on: not listed separately
Test: Plasma concentration in Wistar rat at 0.3 mg/kg, sc after 2 hrs
Assay type: ADME, organism-based
Details: not given

SMILES	concentration at 2 h [nM]
c1ccc2sc(NC3=NCC4(CN5CCC4CC5)N3)nc2c1 (stereo unspecified)	12

Tested on: Rattus norvegicus
Test: In vivo agonist activity at alpha7 nAChR in Wistar rat assessed as induction of c-fos gene expression in medial prefrontal cortex at 1 mg/kg, sc after 2 hrs by qPCR method relative to control
Assay type: functional
Details: not given
Method in brief: as §2

SMILES	fold change (FC)
c1ccc2sc(NC3=NCC4(CN5CCC4CC5)N3)nc2c1 (stereo unspecified)	1.1

Molecular target: Neuronal acetylcholine receptor subunit alpha-7 (Rattus norvegicus) (UniProt Q05941)
Test: Agonist activity at rat alpha7 nAChR expressed in HEK293 cells co-expressing human RIC-3 assessed as maximum peak current at 10 uM at holding potential of -90 mV by whole-cell voltage clamp electrophysiology method relative to acetylcholine
Assay type: cell-based
Details: not given
Method in brief: (§4)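 Concentration-response patch-clamp electrophysiology in HEK-293 cells expressing rat α7 nAChR. EC50 is taken from response area. Efficacy is given as Ymax from both area and peak response.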

Chain of Neuronal acetylcholine receptor subunit alpha-7 (Rattus norvegicus) (Q05941 whole entry): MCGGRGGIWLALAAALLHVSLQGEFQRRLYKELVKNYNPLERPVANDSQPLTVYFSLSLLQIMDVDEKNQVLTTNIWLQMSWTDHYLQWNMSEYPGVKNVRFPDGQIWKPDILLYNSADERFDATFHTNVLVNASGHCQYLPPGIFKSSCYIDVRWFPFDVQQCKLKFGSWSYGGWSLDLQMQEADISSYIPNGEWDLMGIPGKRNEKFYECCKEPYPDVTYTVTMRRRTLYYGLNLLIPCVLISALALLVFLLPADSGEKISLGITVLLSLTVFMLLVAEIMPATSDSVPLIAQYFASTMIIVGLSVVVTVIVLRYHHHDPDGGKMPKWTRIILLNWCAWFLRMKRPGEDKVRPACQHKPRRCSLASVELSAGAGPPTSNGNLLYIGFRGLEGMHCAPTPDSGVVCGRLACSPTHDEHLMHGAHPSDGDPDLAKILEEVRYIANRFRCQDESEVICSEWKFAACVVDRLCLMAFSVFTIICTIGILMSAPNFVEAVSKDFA

SMILES	Emax [%]
c1ccc2sc(NC3=NCC4(CN5CCC4CC5)N3)nc2c1 (stereo unspecified)	29

Tested on: Rattus norvegicus
Test: Effect on beta2-microglobulin gene expression in Wistar rat medial prefrontal cortex at 10 mg/kg, sc after 2 hrs by qPCR method
Assay type: ADME, organism-based
Details: in vivo
Method in brief: as §1

SMILES	Activity
O=C(Oc1ccc(Br)cc1)N1CCN2CCC1CC2 [SSR180711]	Non-Toxic

Tested on: Rattus norvegicus
Test: Effect on beta2-microglobulin gene expression in Wistar rat medial prefrontal cortex at 0.3 to 10 mg/kg, sc after 2 hrs by qPCR method
Assay type: ADME, organism-based
Details: in vivo
Method in brief: as §1

SMILES	Activity
c1ccc2sc(NC3=NCC4(CN5CCC4CC5)N3)nc2c1 (stereo unspecified)	Non-Toxic

Tested on: not listed separately
Test: Plasma concentration in Wistar rat at 1 mg/kg, sc after 2 hrs
Assay type: ADME, organism-based
Details: not given

SMILES	concentration at 2 h [nM]
c1ccc2sc(NC3=NCC4(CN5CCC4CC5)N3)nc2c1 (stereo unspecified)	43

Molecular target: Neuronal acetylcholine receptor subunit alpha-7 (Rattus norvegicus, UniProt Q05941)
Test: Agonist activity at rat alpha7 nAChR expressed in HEK293 cells co-expressing human RIC-3 assessed as area under current curve at holding potential of -90 mV by whole-cell voltage clamp electrophysiology method
Assay type: cell-based
Details: not given
Method in brief: as §4

Chain of Neuronal acetylcholine receptor subunit alpha-7 (Rattus norvegicus, UniProt Q05941) (Q05941 whole entry): as above

SMILES	EC50 [nM]
c1ccc2sc(NC3=NCC4(CN5CCC4CC5)N3)nc2c1 (stereo unspecified)	200

Tested on: Rattus norvegicus
Test: In vivo agonist activity at alpha7 nAChR in Wistar rat assessed as induction of Arc gene expression in medial prefrontal cortex at 10 mg/kg, sc after 2 hrs by qPCR method relative to control
Assay type: functional
Details: not given
Method in brief: as §1

SMILES	fold change (FC)
c1ccc2sc(NC3=NCC4(CN5CCC4CC5)N3)nc2c1 (stereo unspecified)	2.7
O=C(Oc1ccc(Br)cc1)N1CCN2CCC1CC2 [SSR180711]	3.9

Molecular target: Neuronal acetylcholine receptor subunit alpha-7 (Homo sapiens, UniProt P36544)
Test: Agonist activity at alpha7 nAChR (unknown origin) expressed in HEK293 cells assessed as increase in calcium influx by Fluo-4-AM dye based FLIPR assay
Assay type: cell-based
Details: not given
Method in brief: (§5)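 Ca2+-based fluorescence imaging plate reader screen, run as two assays: α7 nAChR agonism and 5-HT3A receptor antagonism. Number of determinations recorded per value.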

Chain of Neuronal acetylcholine receptor subunit alpha-7 (Homo sapiens, UniProt P36544) (P36544 whole entry): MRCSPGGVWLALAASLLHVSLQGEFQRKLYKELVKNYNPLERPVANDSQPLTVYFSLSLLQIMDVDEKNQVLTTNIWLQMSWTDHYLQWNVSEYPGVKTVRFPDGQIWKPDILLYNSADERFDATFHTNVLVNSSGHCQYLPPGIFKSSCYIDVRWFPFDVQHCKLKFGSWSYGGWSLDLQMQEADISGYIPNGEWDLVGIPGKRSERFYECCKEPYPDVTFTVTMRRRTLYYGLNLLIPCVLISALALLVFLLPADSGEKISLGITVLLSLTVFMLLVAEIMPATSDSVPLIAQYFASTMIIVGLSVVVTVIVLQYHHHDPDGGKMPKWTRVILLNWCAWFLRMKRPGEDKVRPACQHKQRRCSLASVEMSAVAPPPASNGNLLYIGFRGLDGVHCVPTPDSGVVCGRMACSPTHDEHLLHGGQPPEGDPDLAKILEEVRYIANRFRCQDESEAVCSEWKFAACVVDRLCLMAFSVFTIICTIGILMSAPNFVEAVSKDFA

SMILES	EC50 [nM]
c1ccc2sc(NC3=NCC4(CN5CCC4CC5)N3)nc2c1 (stereo unspecified)	26

Tested on: Rattus norvegicus
Test: In vivo agonist activity at alpha7 nAChR in Wistar rat assessed as induction of Arc gene expression in medial prefrontal cortex at 0.3 mg/kg, sc after 2 hrs by qPCR method relative to control
Assay type: functional
Details: not given
Method in brief: as §2

SMILES	fold change (FC)
c1ccc2sc(NC3=NCC4(CN5CCC4CC5)N3)nc2c1 (stereo unspecified)	1.2

Molecular target: Neuronal acetylcholine receptor subunit alpha-7 (Rattus norvegicus) (UniProt Q05941)
Test: Displacement of [125I]Tyr54-alpha-Bungarotoxin from rat alpha7 nAChR expressed in HEK293 cell membranes co-expressing human RIC-3 after 2 hrs by gamma counting method
Details: not given

SMILES	INH [nM]
c1ccc2sc(NC3=NCC4(CN5CCC4CC5)N3)nc2c1 (stereo unspecified)	240

Tested on: not listed separately
Test: Plasma concentration in Wistar rat at 3 mg/kg, sc after 2 hrs
Assay type: ADME, organism-based
Details: not given
Method in brief: as §3

SMILES	concentration at 2 h [nM]
c1ccc2sc(NC3=NCC4(CN5CCC4CC5)N3)nc2c1 (stereo unspecified)	130 to 131

Tested on: not listed separately
Test: Plasma concentration in Wistar rat at 10 mg/kg, sc after 2 hrs
Assay type: ADME, organism-based
Details: not given
Method in brief: as §3

SMILES	concentration at 2 h [nM]
c1ccc2sc(NC3=NCC4(CN5CCC4CC5)N3)nc2c1 (stereo unspecified)	460 to 463

Molecular target: Neuronal acetylcholine receptor subunit alpha-7 (Rattus norvegicus) (UniProt Q05941)
Test: Agonist activity at rat alpha7 nAChR expressed in HEK293 cells co-expressing human RIC-3 assessed as area under current curve at 10 uM at holding potential of -90 mV by whole-cell voltage clamp electrophysiology method relative to acetylcholine
Assay type: cell-based
Details: not given
Method in brief: as §4

SMILES	Emax [%]
c1ccc2sc(NC3=NCC4(CN5CCC4CC5)N3)nc2c1 (stereo unspecified)	78

Tested on: not listed separately
Test: Drug uptake in Wistar rat brain at 1 mg/kg, sc after 2 hrs
Assay type: ADME, organism-based
Details: read-out: Drug uptake

SMILES	concentration at 2 h [nM]
c1ccc2sc(NC3=NCC4(CN5CCC4CC5)N3)nc2c1 (stereo unspecified)	184

Tested on: not listed separately
Test: Drug uptake in Wistar rat brain at 3 mg/kg, sc after 2 hrs
Assay type: ADME, organism-based
Details: read-out: Drug uptake

SMILES	concentration at 2 h [nM]
c1ccc2sc(NC3=NCC4(CN5CCC4CC5)N3)nc2c1 (stereo unspecified)	524

Tested on: Rattus norvegicus
Test: In vivo agonist activity at alpha7 nAChR in Wistar rat assessed as induction of Arc gene expression in medial prefrontal cortex at 1 mg/kg, sc after 2 hrs by qPCR method relative to control
Assay type: functional
Details: not given
Method in brief: as §2

SMILES	fold change (FC)
c1ccc2sc(NC3=NCC4(CN5CCC4CC5)N3)nc2c1 (stereo unspecified)	1

Tested on: Rattus norvegicus
Test: In vivo agonist activity at alpha7 nAChR in Wistar rat assessed as induction of c-fos gene expression in medial prefrontal cortex at 3 mg/kg, sc after 2 hrs by qPCR method relative to control
Assay type: functional
Details: not given
Method in brief: as §2

SMILES	fold change (FC)
c1ccc2sc(NC3=NCC4(CN5CCC4CC5)N3)nc2c1 (stereo unspecified)	1.7

Molecular target: T1, 5-hydroxytryptamine receptor 3A (Homo sapiens, UniProt P46098)
T1 sequence (P46098 whole entry): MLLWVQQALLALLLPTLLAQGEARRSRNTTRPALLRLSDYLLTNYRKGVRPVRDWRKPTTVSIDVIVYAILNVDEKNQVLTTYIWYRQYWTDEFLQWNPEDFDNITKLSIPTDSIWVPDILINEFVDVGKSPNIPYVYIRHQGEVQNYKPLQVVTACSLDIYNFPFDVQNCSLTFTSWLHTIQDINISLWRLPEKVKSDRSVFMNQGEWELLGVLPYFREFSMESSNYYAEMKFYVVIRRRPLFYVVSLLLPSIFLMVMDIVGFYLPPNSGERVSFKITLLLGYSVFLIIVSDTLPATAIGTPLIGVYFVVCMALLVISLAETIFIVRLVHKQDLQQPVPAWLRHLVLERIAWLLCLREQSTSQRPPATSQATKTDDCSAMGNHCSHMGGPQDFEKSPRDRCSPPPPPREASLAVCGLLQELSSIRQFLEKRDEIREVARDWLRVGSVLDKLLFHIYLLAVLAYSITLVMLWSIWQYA
Test: Antagonist activity at 5-HT3A receptor (unknown origin) assessed as decrease in calcium influx by Fluo-4-AM dye based FLIPR assay
Details: not given
Method in brief: as §5

SMILES	IC50 [nM]
c1ccc2sc(NC3=NCC4(CN5CCC4CC5)N3)nc2c1 (stereo unspecified)	26

Species on record: Homo sapiens
Test: Selectivity ratio of IC50 for 5-HT3A receptor (unknown origin) to EC50 for alpha7 nAChR (unknown origin) expressed in HEK293 cells
Assay type: cell-based
Details: not given
Method in brief: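 Selectivity ratio calculated as 5-HT3A IC50 (FLIPR Ca2+ antagonist assay) divided by α7 EC50 (FLIPR Ca2+ agonist assay).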

SMILES	Ratio IC50/EC50
c1ccc2sc(NC3=NCC4(CN5CCC4CC5)N3)nc2c1 (stereo unspecified)	1

Tested on: Rattus norvegicus
Test: In vivo agonist activity at alpha7 nAChR in Wistar rat assessed as induction of c-fos gene expression in medial prefrontal cortex at 0.3 mg/kg, sc after 2 hrs by qPCR method relative to control
Assay type: functional
Details: not given
Method in brief: as §2

SMILES	fold change (FC)
c1ccc2sc(NC3=NCC4(CN5CCC4CC5)N3)nc2c1 (stereo unspecified)	1.5

Tested on: not listed separately
Test: Ratio of drug uptake in Wistar rat brain to plasma at 0.3 mg/kg, sc after 2 hrs
Assay type: ADME, organism-based
Details: read-out: BPR

SMILES	Kp at 2 h
c1ccc2sc(NC3=NCC4(CN5CCC4CC5)N3)nc2c1 (stereo unspecified)	4.8

Tested on: not listed separately
Test: Ratio of drug uptake in Wistar rat brain to plasma at 10 mg/kg, sc after 2 hrs
Assay type: ADME, organism-based
Details: read-out: BPR
Method in brief: as §3

SMILES	Kp at 2 h
c1ccc2sc(NC3=NCC4(CN5CCC4CC5)N3)nc2c1 (stereo unspecified)	4.1
